Assay results collected from several papers.

| Structure (SMILES) | assay | system | conditions | measurement | result |
| --- | --- | --- | --- | --- | --- |
| CSc1sc(C)cc1-c1nsc(=O)o1 | chemical stability | culture medium |  | half-life | 110 min |
| CCN(CC)CCCC[C@H](NC(=O)[C@H](CC(C)C)NC(=O)[C@H](C)NC(=O)[C@H](Cc1ccccc1)NC(=O)c1ccc(C(C)(C)C)cc1)C(=O)N[C@@H](CO)C(=O)OC |  | male Swiss mouse, plasma | intraperitoneal, 10 mg/kg | bioavailability | 25% |
| COc1ncccc1-c1cnn2ccc(N3CCN(C(=O)OC(C)C)CC3)nc12 |  | mouse, plasma | oral, 10 mg/kg | bioavailability | ~100% |
| Cc1cc(-c2nsc(=O)o2)c(S(C)(=O)=O)s1 | chemical stability | culture medium |  | half-life | 13.5 min |
| CCC[C@@](N)(CO)CCc1ccc(OCCCCCC(C)C)cc1 |  | mouse, plasma | intravenous, 5 mg/kg | AUC(0-t) | 0.714 µM·h |
| Cc1cc(C)nc(Nc2ncc(C(=O)NCCc3c(C)[nH]c4ccccc34)cn2)c1 | metabolic stability | rat, liver microsomes | 1 µM | half-life | 3.8 min |
| O=C(NC1CCCCC1)Oc1ccc2ccccc2c1 | metabolic stability | male Wistar rat, liver S9 | 1 µM, pH 7.4 | half-life | 5 min |
| NS(=O)(=O)c1ccc(Cc2c(-c3cccc(-c4ccccc4)c3)nn(-c3nc(C(=O)O)cs3)c2C2CC2)cc1 |  | male CD-1 mouse, plasma | oral, 50 mg/kg | bioavailability | ~50% |
| O=C(Nc1nccs1)C(c1cc(F)ccc1O)N1Cc2ccc(-c3ccc(N4CCNCC4)cc3)cc2C1=O (centres unmarked) |  | mouse, plasma | oral, 20 mg/kg | bioavailability | 3% |
| C[C@]12CC[C@H](n3ccnc3)CC1=CC[C@@H]1[C@@H]2CC[C@]2(C)C(n3cnc4ccccc43)=CC[C@@H]12.Cl |  | male CD-1 mouse, plasma | intravenous, 1 mg/kg | AUC(0-t) | 2040 ng·h/mL |
| O=C(NC1CCCCC1)Oc1ccc(-c2ccccc2)cc1 | metabolic stability | male Wistar rat, liver S9 | 1 µM, pH 7.4 | half-life | 19 min |
